Here are results for 9 molecules from PMC12366268 (The Febs Journal, 2025).

Like-named read-outs stand apart in the source and are kept apart here.

A short description of series [1]: Stability in human serum measured by mass spectrometry. The following applies: 25% human serum in PBS. The format is in vitro ADME. The method in brief:
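Peptide at 10 μM was incubated in 25% human serum in PBS at 37 °C. Aliquots were taken at 0, 2.5, 5, 10, 20, 40 and 60 min into 0.2% formic acid (1:4) containing an internal standard and held at 4 °C. Peptide abundance relative to the internal standard was measured by mass spectrometry and plotted against incubation time.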

Series [2] deals with PCNA (Homo sapiens, UniProt P12004). Nature of the series: Isothermal titration calorimetry. The format is binding. The settings on record: ITC, pH 7.4, 25 °C, mean ± SEM of n = 3. The method in brief: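 His6-tagged PCNA (HRV 3C site) was IPTG-induced at 37 °C, then purified by Ni-NTA and Superdex 200 SEC. Protein was buffer-exchanged into 20 mM sodium phosphate, 0–500 mM NaCl, 1 mM TCEP, pH 7.4, with peptides dissolved in the same buffer. PCNA was in the cell, peptide in the syringe; 25 °C, 750 rpm stirring. Data were fitted to a one-set-of-sites model; triplicates, SEM.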
Chain of PCNA (P12004 whole entry): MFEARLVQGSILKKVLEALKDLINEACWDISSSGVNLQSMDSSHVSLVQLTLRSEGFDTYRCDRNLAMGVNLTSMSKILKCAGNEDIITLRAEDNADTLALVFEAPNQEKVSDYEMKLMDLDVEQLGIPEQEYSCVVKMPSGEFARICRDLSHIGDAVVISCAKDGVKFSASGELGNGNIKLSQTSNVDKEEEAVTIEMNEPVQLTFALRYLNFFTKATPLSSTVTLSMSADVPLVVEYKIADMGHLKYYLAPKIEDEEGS
In general terms: Isothermal titration calorimetry measures the heat released or taken up as one component is titrated into another.

For series [3], the target named is T1, proliferating cell nuclear antigen (PCNA) (UniProt P12004 1-261). Nature of the series: ITC.
T1 sequence (P12004 whole entry): as above
In series [4] the target is T1, proliferating cell nuclear antigen …. Nature of the series: ITC. This is another data set of the same source.
Series [5] shares this target. Description: ITC. This is another data set of the same source.
For series [6] the target is unchanged. Description: ITC. The source holds these as a separate data set.
Series [7] has the same target. Nature of the series: ITC. The source holds these as a separate data set.
Series [8] has the same target. Nature of the series: ITC. The source holds these as a separate data set.

In general, half-life refers to the time in which the quantity being followed falls by half. Low values mean fast loss, high ones slow loss. Molecule `CSCC[C@H](NC(=O)[C@H](CO)NC(=O)[C@@H](NC(=O)[C@H](CCC(N)=O)NC(=O)[C@H](CCCNC(=N)N)NC(=O)[C@H](CCCNC(=N)N)NC(=O)[C@H](CCCCN)NC(=O)[C@H](CCCNC(=N)N)NC(C)=O)[C@@H](C)O)C(=O)N[C@H](C(=O)N[C@@H](CC(=O)O)C(=O)N[C@@H](Cc1ccccc1)C(=O)N[C@@H](Cc1ccc(O)cc1)C(=O)N[C@@H](Cc1c[nH]cn1)C(=O)N[C@@H](CO)C(=O)N[C@@H](CCCCN)C(=O)N[C@@H](CCCNC(=N)N)C(=O)N[C@@H](CCCNC(=N)N)C(N)=O)[C@@H](C)O` [p21_140–156] returned a half-life at 10 μM in series [1] of around 11 min.
Ac-KKKKQTSMTDFYHSKKK-NH2 [p21All–K]: the “N (binding stoichiometry)” value is on record as 0.92 ± 0.01 in series [2] (100 mM NaCl), 0.75 ± 0.02 in series [2] (200 mM NaCl), 0.71 ± 0.02 in series [2] (300 mM NaCl) and 0.80 ± 0.02 in series [2] (400 mM NaCl). Also, the ΔH in series [2] (100 mM NaCl) is -68 ± 2 kJ/mol; in series [2] (200 mM NaCl), -74 ± 4 kJ/mol; in series [2] (300 mM NaCl) it was -80 ± 3 kJ/mol; in series [2] (400 mM NaCl) it was -76 ± 3 kJ/mol. Further, the “−TΔS” value in series [2] (100 mM NaCl) came out at 28 ± 2 kJ/mol; in series [2] (200 mM NaCl) it was 37 ± 4 kJ/mol; in series [2] (300 mM NaCl), 41 ± 3 kJ/mol; in series [2] (400 mM NaCl), 41 ± 4 kJ/mol.
For the molecule Ac-KRKKQTSMTDFYHSRKK-NH2 [p21SWAP], the “N (binding stoichiometry)” value in series [2] (100 mM NaCl) was determined as 0.95 ± 0.04; in series [2] (200 mM NaCl), 0.79 ± 0.09; in series [2] (300 mM NaCl), 0.82 ± 0.04; in series [2] (400 mM NaCl), 0.79 ± 0.01. For the same molecule, the ΔH was -60.8 ± 0.9 kJ/mol in series [2] (100 mM NaCl), -76 ± 2 kJ/mol in series [2] (200 mM NaCl), -72 ± 4 kJ/mol in series [2] (300 mM NaCl) and -74 ± 2 kJ/mol in series [2] (400 mM NaCl). Besides, the “−TΔS” value in series [2] (100 mM NaCl) was determined as 20.5 ± 0.9 kJ/mol; in series [2] (200 mM NaCl), 38 ± 2 kJ/mol; in series [2] (300 mM NaCl), 36 ± 4 kJ/mol; in series [2] (400 mM NaCl), 38 ± 2 kJ/mol.
As to Ac-RRRRQTSMTDFYHSRRR-NH2 [p21All–R], the “N (binding stoichiometry)” value is reported as 0.80 ± 0.05 in series [2] (100 mM NaCl), 0.73 ± 0.01 in series [2] (200 mM NaCl), 0.68 ± 0.01 in series [2] (300 mM NaCl) and 0.61 ± 0.02 in series [2] (400 mM NaCl). Moreover, the ΔH was -87 ± 1 kJ/mol in series [2] (100 mM NaCl), -84 ± 3 kJ/mol in series [2] (200 mM NaCl), -83.5 ± 0.9 kJ/mol in series [2] (300 mM NaCl) and -81 ± 3 kJ/mol in series [2] (400 mM NaCl). Besides, the “−TΔS” value turned out to be 45 ± 2 kJ/mol in series [2] (100 mM NaCl), 45 ± 3 kJ/mol in series [2] (200 mM NaCl), 46 ± 1 kJ/mol in series [2] (300 mM NaCl) and 44 ± 3 kJ/mol in series [2] (400 mM NaCl).
Broadly, the Kd is the equilibrium constant for the complex coming apart. A high value points to weaker binding. One may read the stoichiometry N as a count of units in the complex or per binding partner. In the case of Ac-QTSMTDFYHS-NH2 [p21_(core) peptide (isolated p21 core motif QTSMTDFYHS)], in series [3], binding was characterised by a dissociation constant (Kd) of 34300 nM, the dH is -88 kJ/mol and the “stoichiometry N” value amounted to 0.71. In addition, in series [4], the dH was -56 kJ/mol and the “stoichiometry N” value worked out at 0.7.
On to Ac-RKRRQTSMTDFYHSKRR-NH2 [p21_(140–156) peptide (wild-type p21 PIP-degron with flanking regions)], for which the Kd in series [5] amounted to 182 nM; in series [6] it was 19 nM; in series [3] it was 341 nM; in series [4] it was 68 nM; in series [7] it was 606 nM; in series [8], 579 nM. Also, the dH in series [5] is -90 kJ/mol; in series [6] it was -73.9 kJ/mol; in series [3], -89.6 kJ/mol; in series [4] it was -75.9 kJ/mol; in series [7] it was -93 kJ/mol; in series [8], -89 kJ/mol. The “stoichiometry N” value in series [5] amounted to 0.86; in series [6], 0.77; in series [3], 0.76; in series [4], 0.86; in series [7], 0.8; in series [8] it was 0.72.
On to Ac-RRRRQTSMTDFYHSRRR-NH2 [p21_(All–R) peptide], for which the Kd in series [5] amounted to 139 nM; in series [3] it was 273 nM; in series [4], 45 nM; in series [7], 398 nM. The dH in series [5] was -84 kJ/mol; in series [3], -83.5 kJ/mol; in series [4] it was -87 kJ/mol; in series [7], -81 kJ/mol. In addition, the “stoichiometry N” value in series [5] came to 0.73; in series [3], 0.68; in series [4], 0.8; in series [7], 0.61.
Turning to Ac-KRKKQTSMTDFYHSRKK-NH2 [p21_(SWAP) peptide], the Kd in series [5] was determined as 206 nM; in series [3], 407 nM; in series [4] it was 87 nM; in series [7], 547 nM. Moreover, the dH in series [5] was -76 kJ/mol; in series [3], -72 kJ/mol; in series [4], -60.8 kJ/mol; in series [7] it was -74 kJ/mol. The “stoichiometry N” value in series [5] was determined as 0.79; in series [3], 0.82; in series [4], 0.95; in series [7], 0.79.
For the molecule Ac-KKKKQTSMTDFYHSKKK-NH2 [p21_(All–K) peptide], the Kd was found to be 347 nM in series [5], 456 nM in series [3], 87 nM in series [4] and 653 nM in series [7]. The dH was -74 kJ/mol in series [5], -80 kJ/mol in series [3], -68 kJ/mol in series [4] and -76 kJ/mol in series [7]. Moreover, the “stoichiometry N” value in series [5] worked out at 0.75; in series [3], 0.71; in series [4], 0.92; in series [7] it was 0.8.
